Mdm2-MdmX inh: inhibitors of human Mdm2-MdmX association, primary screen, cell-based, luminescence, split luciferase, SaOS-2, uHTS; Protein Mdm4 (Homo sapiens) + E3 ubiquitin-protein ligase Mdm2 (Homo sapiens), …; SaOS-2 split-luciferase Mdm2/MdmX complementation; inhibition, % at 8 µM; 330,000 tested, 3% active;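 active = inhibition of at least 50% at 8 µM in the primary screen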
CHOP UPR activ: activators of apoptotic CHOP UPR arm, primary screen, cell-based, CHO-CHOP luciferase reporter, luminescence, uHTS; UPR activation; percent of tunicamycin response over DMSO baseline; activation, % at 10 µM; 330,000 tested, 0.34% active; AID 449763, 2010;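 active = at 10 µM dose, activation of 40% or more, normalized to positive control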
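Dosing – one dose, 10 µM in 0.5% DMSO · System – CHO-CHOP cells, stable luciferase reporter of PERK-eIF2a-CHOP signalling · Input – 500 cells/well · Control set – tunicamycin 10 µg/mL final as positive, DMSO-only wells as negative · Timing – 6 h compound treatment, 37 °C · Measure – % activation vs tunicamycin · Technique – luminescence read with Steady-Glo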
UPR XBP1 act: activators of adaptive XBP1 UPR arm, primary screen, cell-based, CHO-XBP1 luciferase reporter, luminescence, uHTS; IRE1-XBP1 UPR activation; percent of tunicamycin response, DMSO as zero; activation, % at 20 µM; 330,000 tested, 0.33% active;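 active = versus positive control, 20 µM dose yields 30% or more activation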
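Test system: CHO-XBP1 luciferase reporter cells | Buffer or medium: Serum-containing F12 medium, 10% FBS | Schedule: 6 h compound exposure at 37 °C, 5% CO2 | Detection: Steady-Glo luciferase glow luminescence, 10 min after reagent addition | Read-out basis: Activation, % of tunicamycin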
Exocytosis inh: LAMP-1 surface exposure blockers, TALL-104 cells – cell-based, flow cytometry, MLPCN library, primary screen; inhibition, % at 10 µM; 360,000 tested, 0.66% active; TALL-104 LAMP-1 surface exposure; cells stimulated with thapsigargin and PMA;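 active = inhibition above about 55%, limit read from the data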
ABHD5-PLIN5 inh: ABHD5-PLIN5 interaction inhibitors, primary screen, cell lysate, split luciferase complementation, luminescence; Perilipin-5 (Homo sapiens) + 1-acylglycerol-3-phosphate O-acyltransferase ABHD5 (Homo …; Split G. princeps luciferase complementation, 4 h; inhibition, % at 4 µM; 360,000 tested, 0.78% active;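 active = inhibition above the mean inhibition across every tested compound plus 3 SD, cut at about 22% in these data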
Target sequence (Q00G26 whole entry, looked up): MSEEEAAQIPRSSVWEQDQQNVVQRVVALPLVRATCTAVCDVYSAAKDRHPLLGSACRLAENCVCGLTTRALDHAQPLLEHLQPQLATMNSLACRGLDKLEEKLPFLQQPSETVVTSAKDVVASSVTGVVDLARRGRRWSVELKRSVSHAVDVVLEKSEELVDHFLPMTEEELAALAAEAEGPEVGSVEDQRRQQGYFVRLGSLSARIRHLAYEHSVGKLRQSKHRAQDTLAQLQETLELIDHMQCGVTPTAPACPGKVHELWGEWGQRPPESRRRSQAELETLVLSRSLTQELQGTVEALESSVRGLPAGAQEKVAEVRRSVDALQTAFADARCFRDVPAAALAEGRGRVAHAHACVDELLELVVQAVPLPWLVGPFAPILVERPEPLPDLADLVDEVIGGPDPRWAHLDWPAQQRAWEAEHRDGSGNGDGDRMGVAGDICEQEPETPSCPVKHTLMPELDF
Target sequence (Q8WTS1 whole entry, looked up): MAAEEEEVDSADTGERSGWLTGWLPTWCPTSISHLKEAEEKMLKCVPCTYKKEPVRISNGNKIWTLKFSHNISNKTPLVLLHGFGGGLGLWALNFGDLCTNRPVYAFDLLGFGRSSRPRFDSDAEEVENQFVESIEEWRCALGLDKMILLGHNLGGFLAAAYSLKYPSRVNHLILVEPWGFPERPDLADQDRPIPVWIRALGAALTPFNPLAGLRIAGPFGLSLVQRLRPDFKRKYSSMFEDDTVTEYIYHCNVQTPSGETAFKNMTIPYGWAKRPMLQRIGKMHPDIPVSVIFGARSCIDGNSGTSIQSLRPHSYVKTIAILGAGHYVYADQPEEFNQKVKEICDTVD
Each line names hits and unclear results; the compound was inactive in the other large screens. The list is not random: actives were taken first. Their share in the collection is about 4%.

Cc1cc(N2CCN(C)CC2)nc2ccc(NC(=S)NCCCN3CCc4ccccc4C3)cc12	Exocytosis inh 59
O=C1Nc2ccc(Br)cc2C1(O)c1ccccc1 (centres undefined)	none
CCCCn1c(=NC(=O)c2ccco2)c(C(=O)OCC)cc2c(=O)n3ccccc3nc21	ABHD5-PLIN5 inh 28
Cc1cc(CNC(=O)Cn2nc(C)c([N+](=O)[O-])c2C)c2ccccc2n1	Exocytosis inh 58
CN(C)c1ccc(C(=O)NCC2CCCO2)cc1 (centres undefined)	none
Cc1ccc2c(c1)C(N1CCCC1=O)CC(c1ccco1)N2 (centres undefined)	Exocytosis inh 87
COc1ccc2cc(CN(CCc3ccccc3)Cc3nnnn3Cc3ccco3)c(=O)[nH]c2c1	ABHD5-PLIN5 inh 22
Cc1[nH]c2ccc(-c3nnc(SCC(=O)NCc4ccco4)n3Cc3ccccc3)cc2c1C	Exocytosis inh 87
O=C(Nc1ccc(Cl)c(S(=O)(=O)N2CCCC2)c1)c1nn(CCO)c(=O)c2ccccc12	none
COc1ccc(Nc2nc(N)c([N+](=O)[O-])c(NCCO)n2)cc1	none
COc1ccc(-c2ccc3c(c2)S(=O)(=O)c2cccc(C(=O)NC4CCCC4)c2C3=O)cc1OC	none
CN(Cc1ccccc1)S(=O)(=O)c1ccccc1Br	none
O=CC1=C(N2CCOCC2)/C(=C\c2ccccc2)CC1	ABHD5-PLIN5 inh 22
Cc1ccc(NC(=O)c2cc(-c3cccs3)nc3ccccc23)nc1	none
Clc1cccc(CSc2nnc(-c3ccccn3)n2Cc2ccco2)c1	ABHD5-PLIN5 inh 23
O=C(N/N=C/c1ccncc1)c1ccccc1OCc1ccc(Br)cc1	Exocytosis inh 83
O=c1cc(N=Nc2ccc(Cl)cc2)[nH]c(=O)[nH]1	Exocytosis inh 77 (no result: Mdm2-MdmX inh, CHOP UPR activ, UPR XBP1 act)
COc1cc(/C=C/C(=O)O)ccc1O	none
Cc1ccc(NC(=O)COC(=O)CCC(=O)c2cccs2)c(Br)c1	Exocytosis inh 75
COc1ccc2nc(Nc3nc4cc5c(cc4s3)OCO5)sc2c1	none
Cc1ccc([N+](=O)[O-])cc1NC(=O)C(C)Sc1nnc(C)n1CC1CCCO1 (centres undefined)	none
O=C(CSc1nnc(-c2ccco2)c(-c2ccco2)n1)Nc1ccccc1	ABHD5-PLIN5 inh 26
S=C(Nc1ccc2nsnc2c1)NC1CCCCC1	none
Cc1ccc(/C=C2\Oc3c(ccc(O)c3CN3CCN(CCO)CC3)C2=O)cc1	ABHD5-PLIN5 inh 23
Cc1c(NC(=O)c2cc(-c3ccccc3)nc3ccccc23)c(=O)n(-c2ccccc2)n1C	none
CCC1(CC)NC(=O)N(CC(=O)Nc2ccc(OCc3ccccc3)cc2)C1=O	none
C/C(CCc1ccccc1)=N\NC(=S)NCCc1ccccc1	Exocytosis inh 91
Cc1cn(C(C)C)c(=O)n(-c2ccccc2)c1=O	none (no result: Mdm2-MdmX inh, CHOP UPR activ, UPR XBP1 act)
C[C@H](NC(CCc1ccccc1)C(=O)O)C(=O)N1CCC[C@H]1C(=O)O (some centres undefined)	none (no result: Exocytosis inh, ABHD5-PLIN5 inh)
CS(=O)(=O)c1ccc(C(=O)Nc2nc(-c3ccco3)c(-c3ccco3)s2)cc1	ABHD5-PLIN5 inh 22
COc1cccc(-c2nc(-c3ccccc3)no2)c1	none
COc1ccccc1C(=O)NCCC(=O)Nc1nc2ccccc2[nH]1	none
CCCCn1c(SCC(=O)Nc2sc3c(c2C(N)=O)CCC3)nnc1-c1ccccc1	ABHD5-PLIN5 inh 22
O=C(NCCSc1ccc(Br)cc1)c1ccccc1	none
COC(=O)C1(C)CN(S(=O)(=O)c2ccc(C)cc2)c2cc(OC)ccc2C1=O (centres undefined)	none
COc1ccc(Nc2cc(C)nc(NCc3ccccc3)n2)cc1	ABHD5-PLIN5 inh 22
COc1ccc(NS(=O)(=O)c2ccc3c(c2)oc(=O)n3C)c(OC)c1	none
O=C(/C=C/c1ccco1)NC(=S)Nc1ccc(C(=O)O)cc1	none
N=c1c(C(=O)NCc2ccco2)cc2c(=O)n3ccccc3nc2n1C1CCCC1	ABHD5-PLIN5 inh 23
Cc1ccc(C(=O)NC(=C(Cl)Cl)S(=O)(=O)c2ccccc2)cc1	none
Cc1ccccc1OCC(=O)N/N=C/c1ccncc1	ABHD5-PLIN5 inh 23

High-throughput results: PubChem BioAssay, several laboratories
